From ChEMBL document CHEMBL3098130, “Discovery of Novel Putative Inhibitors of UDP-GlcNAc 2-Epimerase as Potent Antibacterial Agents” (ACS Med Chem Lett, 2013)

Key:
[1] = Clearance in CD1 mouse at 50 mg/kg, ip bid; type: ADME, organism-based; parameters: dose 50 mg/kg, route intraperitoneal; details: in vivo
How it was run: (§1)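 Female CD-1 mice received the test compound intraperitoneally, either as a single dose (25, 50 or 100 mg/kg) or as 50 mg/kg BID. Exposure was followed over time, and clearance was reported in mL/h/kg together with tmax, Cmax, half-life, VZ and AUC.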

[2] = system: Mus musculus; test: T>MIC in CD1 mouse at 50 mg/kg, ip; details: route intraperitoneal
How it was run: (§2)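 Female CD-1 mice, single intraperitoneal dose of 25, 50 or 100 mg/kg; the 50 mg/kg BID group was dosed twice. Plasma levels were followed over time to derive tmax, Cmax, half-life, Vz, clearance and AUC. Time above MIC was taken against a 2000 ng/mL plasma threshold.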

[3] = Inhibition of Bacillus anthracis UDP-GlcNAc 2-epimerase using UDP-GlcNAc as substrate preincubated for 15 mins by UDP-ManNAc dehydrogenase-coupled assay
[4] = system: Salmonella enterica; test: Antibacterial activity against Salmonella enterica assessed as growth inhibition measured for 3 days by broth microdilution method; type: functional
How it was run: (§3)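 MIC by broth microdilution against a panel of Gram-positive and Gram-negative strains (ATCC-type numbers where given). Run in triplicate on three different days.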

[5] = system: Mus musculus; test: Apparent volume of distribution in CD1 mouse at 25 mg/kg, ip; type: ADME, organism-based; parameters: dose 25 mg/kg, route intraperitoneal; details: in vivo; how it was run: as §2
[6] = system: Proteus mirabilis; test: Antibacterial activity against Proteus mirabilis assessed as growth inhibition measured for 3 days by broth microdilution method; type: functional; how it was run: as §3
[7] = Clearance in CD1 mouse at 50 mg/kg, ip; type: ADME, organism-based; parameters: dose 50 mg/kg, route intraperitoneal; details: in vivo; how it was run: as §1
[8] = Chemical stability in aqueous solution assessed as compound isomerization/degradation at pH 10 after 3 days by HPLC/NMR analysis; type: physicochemical; details: buffer, pH 10, 72 h
[9] = system: Mus musculus; test: Half life in CD1 mouse at 50 mg/kg, ip bid; type: ADME, organism-based; parameters: dose 50 mg/kg, route intraperitoneal; details: in vivo; how it was run: as §2
[10] = system: Mus musculus; test: Cmax in CD1 mouse at 25 mg/kg, ip; type: ADME, organism-based; parameters: dose 25 mg/kg, route intraperitoneal; details: in vivo; how it was run: as §2
[11] = system: Mus musculus; test: Cmax in CD1 mouse at 50 mg/kg, ip; type: ADME, organism-based; parameters: dose 50 mg/kg, route intraperitoneal; details: in vivo; how it was run: as §2
[12] = Aqueous solubility of the compound; type: physicochemical; details: buffer
[13] = system: Mus musculus; test: AUC in CD1 mouse at 50 mg/kg, ip bid; type: ADME, organism-based, Plasma; parameters: dose 50 mg/kg, route intraperitoneal; details: in vivo; how it was run: as §2
[14] = system: Mus musculus; test: Apparent volume of distribution in CD1 mouse at 100 mg/kg, ip; type: ADME, organism-based; parameters: dose 100 mg/kg, route intraperitoneal; details: in vivo; how it was run: as §2
[15] = Clearance in CD1 mouse at 100 mg/kg, ip; type: ADME, organism-based; parameters: dose 100 mg/kg, route intraperitoneal; details: in vivo; how it was run: as §1
[16] = system: Mus musculus; test: Cmax in CD1 mouse at 50 mg/kg, ip bid; type: ADME, organism-based; parameters: dose 50 mg/kg, route intraperitoneal; details: in vivo; how it was run: as §2
[17] = system: Mus musculus; test: AUC in CD1 mouse at 25 mg/kg, ip; type: ADME, organism-based, Plasma; parameters: dose 25 mg/kg, route intraperitoneal; details: in vivo; how it was run: as §2
[18] = system: Bacillus atrophaeus; test: Antibacterial activity against Bacillus atrophaeus assessed as growth inhibition measured for 3 days by broth microdilution method; type: functional; how it was run: as §3
[19] = system: Mus musculus; test: Apparent volume of distribution in CD1 mouse at 50 mg/kg, ip; type: ADME, organism-based; parameters: dose 50 mg/kg, route intraperitoneal; details: in vivo; how it was run: as §2
[20] = system: Mus musculus; test: Toxicity in CD1 mouse assessed as mortality at < 100 mg/kg, ip; type: organism-based; parameters: dose 100 mg/kg, route intraperitoneal; details: in vivo
How it was run: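 Female CD-1 mice were given the compound intraperitoneally in the PK dose groups. Mortality and clinical observations were recorded.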

[21] = system: Mus musculus; test: Tmax in CD1 mouse at 100 mg/kg, ip; type: ADME, organism-based; parameters: dose 100 mg/kg, route intraperitoneal; details: in vivo; how it was run: as §2
[22] = system: Mus musculus; test: T>MIC in CD1 mouse at 100 mg/kg, ip; details: route intraperitoneal; how it was run: as §2
[23] = system: Acinetobacter baumannii; test: Antibacterial activity against Acinetobacter baumannii assessed as growth inhibition measured for 3 days by broth microdilution method; type: functional; how it was run: as §3
[24] = system: Enterococcus faecalis; test: Antibacterial activity against Enterococcus faecalis 19433 assessed as growth inhibition measured for 3 days by broth microdilution method; type: functional; how it was run: as §3
[25] = system: Enterococcus faecium; test: Antibacterial activity against Enterococcus faecium 6569 assessed as growth inhibition measured for 3 days by broth microdilution method; type: functional; how it was run: as §3
[26] = system: Streptococcus agalactiae; test: Antibacterial activity against Streptococcus agalactiae 12386 assessed as growth inhibition measured for 3 days by broth microdilution method; type: functional; details: Streptococcus agalactiae, 12386, 72 h; how it was run: as §3
[27] = Clearance in CD1 mouse at 25 mg/kg, ip; type: ADME, organism-based; parameters: dose 25 mg/kg, route intraperitoneal; details: in vivo; how it was run: as §1
[28] = system: Mus musculus; test: T>MIC in CD1 mouse at 50 mg/kg, ip bid; details: route intraperitoneal; how it was run: as §2
[29] = system: Mus musculus; test: Half life in CD1 mouse at 25 mg/kg, ip; type: ADME, organism-based; parameters: dose 25 mg/kg, route intraperitoneal; details: in vivo; how it was run: as §2
[30] = system: Mus musculus; test: Half life in CD1 mouse at 50 mg/kg, ip; type: ADME, organism-based; parameters: dose 50 mg/kg, route intraperitoneal; details: in vivo; how it was run: as §2
[31] = system: Staphylococcus epidermidis; test: Antibacterial activity against Staphylococcus epidermidis 13518 assessed as growth inhibition measured for 3 days by broth microdilution method; type: functional; details: Staphylococcus epidermidis, 13518, 72 h; how it was run: as §3
[32] = system: Mus musculus; test: Apparent volume of distribution in CD1 mouse at 50 mg/kg, ip bid; type: ADME, organism-based; parameters: dose 50 mg/kg, route intraperitoneal; details: in vivo; how it was run: as §2
[33] = system: Mus musculus; test: Tmax in CD1 mouse at 50 mg/kg, ip bid; type: ADME, organism-based; parameters: dose 50 mg/kg, route intraperitoneal; details: in vivo; how it was run: as §2
[34] = system: Mus musculus; test: Half life in CD1 mouse at 100 mg/kg, ip; type: ADME, organism-based; parameters: dose 100 mg/kg, route intraperitoneal; details: in vivo; how it was run: as §2
[35] = system: Serratia marcescens; test: Antibacterial activity against Serratia marcescens assessed as growth inhibition measured for 3 days by broth microdilution method; type: functional; how it was run: as §3
[36] = system: Mus musculus; test: T>MIC in CD1 mouse at 25 mg/kg, ip; details: route intraperitoneal; how it was run: as §2
[37] = system: Shigella sonnei; test: Antibacterial activity against Shigella sonnei assessed as growth inhibition measured for 3 days by broth microdilution method; type: functional; how it was run: as §3
[38] = system: Mus musculus; test: Tmax in CD1 mouse at 25 mg/kg, ip; type: ADME, organism-based; parameters: dose 25 mg/kg, route intraperitoneal; details: in vivo; how it was run: as §2
[39] = system: Pseudomonas aeruginosa; test: Antibacterial activity against Pseudomonas aeruginosa assessed as growth inhibition measured for 3 days by broth microdilution method; type: functional; how it was run: as §3
[40] = system: Mus musculus; test: Tmax in CD1 mouse at 50 mg/kg, ip; type: ADME, organism-based; parameters: dose 50 mg/kg, route intraperitoneal; details: in vivo; how it was run: as §2
[41] = system: Escherichia coli; test: Antibacterial activity against Escherichia coli assessed as growth inhibition measured for 3 days by broth microdilution method; type: functional; how it was run: as §3
[42] = system: Mus musculus; test: Cmax in CD1 mouse at 100 mg/kg, ip; type: ADME, organism-based; parameters: dose 100 mg/kg, route intraperitoneal; details: in vivo; how it was run: as §2
[43] = system: Mus musculus; test: AUC in CD1 mouse at 100 mg/kg, ip; type: ADME, organism-based, Plasma; parameters: dose 100 mg/kg, route intraperitoneal; details: in vivo; how it was run: as §2
[44] = system: Candida albicans; test: Antifungal activity against Candida albicans assessed as growth inhibition measured for 3 days by broth microdilution method; type: functional; details: 72 h
[45] = system: Mus musculus; test: AUC in CD1 mouse at 50 mg/kg, ip; type: ADME, organism-based, Plasma; parameters: dose 50 mg/kg, route intraperitoneal; details: in vivo; how it was run: as §2

For `O=C([O-])[C@H](Cc1ccccc1)N1C(=O)/C(=C\c2ccc(-c3ccc(Cl)c(Cl)c3)o2)NC1=S.[Na+]`, the CL/F [1] was 0.783 mL/min/kg, the “T>MIC” value [2] was 14.6 h and the Ki [3] was 82 µM. For the same compound, the MIC [4] was greater than 25 µM, the Vz [5] was 0.5 L/kg and the MIC [6] was greater than 25 µM. For the same compound, the CL/F [7] was 1.67 mL/min/kg, the Stability [8] was “Stable” and the t1/2 [9] was 3.4 h. The Cmax [10] was 68 µg/mL, the Cmax [11] was 140 µg/mL and the solubility [12] was “soluble”. The AUC [13] was 1050 µg·h/mL, the Vz [14] was 0.18 L/kg and the CL/F [15] was 0.917 mL/min/kg. It also gave a Cmax [16] of 320 µg/mL, an AUC [17] of 170 µg·h/mL and an MIC [18] of 7.8 µM. For the same compound, the Vz [19] was 0.34 L/kg, the Activity [20] was “Non-toxic” and the Tmax [21] was 4.8 min. For the same compound, the “T>MIC” value [22] was 19.4 h, the MIC [23] was greater than 25 µM and the MIC [24] was 15.6 µM. For the same compound, the MIC [25] was 15.6 µM, the MIC [26] was 3.9 µM and the CL/F [27] was 2.33 mL/min/kg. For the same compound, the “T>MIC” value [28] was 18.3 h, the t1/2 [29] was 2.4 h and the t1/2 [30] was 2.3 h. For the same compound, the MIC [31] was 2 µM, the Vz [32] was 0.24 L/kg and the Tmax [33] was 3.08 h. For the same compound, the t1/2 [34] was 2.2 h, the MIC [35] was greater than 25 µM and the “T>MIC” value [36] was 10.6 h. It also gave an MIC [37] greater than 25 µM, a Tmax [38] of 4.8 min and an MIC [39] greater than 25 µM. It also gave a Tmax [40] of 0.5 h, an MIC [41] greater than 25 µM and a Cmax [42] of 490 µg/mL. It also gave an AUC [43] of 1800 µg·h/mL, an MIC [44] greater than 25 µM and an AUC [45] of 480 µg·h/mL.
